ChEMBL document CHEMBL5370647 (J Med Chem, 2023)
Active and inactive are the calls of the source. The calls are words filed in the database; no cut-off is given here.

Key:
[1] = Half life in CD-1 mouse at 10 mg/kg, po by LC/MS/MS analysis; type: ADME, organism-based; conditions: in vivo
Procedure, shortened: (§1)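 CD1 mice dosed orally at 10 mg/kg (snapshot PK study). Plasma levels followed over 5 h by LC/MS/MS. T1/2, Cmax and AUC_last derived from the plasma profile.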

[2] = Metabolic stability of the compound in CD-1 mouse liver microsomes at 5 uM by LC-TOF/MS analysis; type: ADME, Microsome
Procedure, shortened: (§2)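 Mouse liver microsomes incubated with compound in the presence of NADPH. Read-out is % parent compound remaining after 30 min.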

[3] = Oral bioavailability in CD-1 mouse at 10 mg/kg by LC/MS/MS analysis; type: ADME, organism-based; conditions: in vivo
Procedure, shortened: (§3)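 Full PK study in CD1 mice at 10 mg/kg given by oral, intravenous and intraperitoneal routes. Plasma levels monitored over 8 h by LC/MS/MS.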

[4] = system: Mycobacterium tuberculosis; assay: Antitubercular activity against non-replicating Mycobacterium tuberculosis H37Rv expressing luxCDAB assessed as inhibition of bacterial growth incubated for 7 days under hypoxia conditions followed by incubation in normoxia conditions for 5 days by luminescence based analysis; type: functional; conditions: 288 h, time 12 day
[5] = Cmax in CD-1 mouse at 10 mg/kg, po by LC/MS/MS analysis; type: ADME, organism-based; parameters: dose 10 mg/kg, route po; conditions: in vivo; procedure, shortened: as §1
[6] = Bioavailability in CD-1 mouse at 10 mg/kg, ip by LC/MS/MS analysis; type: ADME, organism-based; conditions: in vivo; procedure, shortened: as §3
[7] = AUC(last) in CD-1 mouse at 10 mg/kg, po by LC/MS/MS analysis; type: ADME, organism-based; parameters: dose 10 mg/kg, route po; conditions: in vivo; procedure, shortened: as §1
[8] = Metabolic stability of the compound in CD-1 mouse liver microsomes assessed as parent compound remaining at 5 uM preincubated for 5 mins followed by NADPH addition and measured after 30 mins by LC-TOF/MS analysis; type: ADME, Microsome; conditions: time 35 min, read-out: Stability; procedure, shortened: as §2
[9] = Volume of distribution in CD-1 mouse at 10 mg/kg by LC/MS/MS analysis; type: ADME, organism-based; conditions: in vivo; procedure, shortened: as §3
[10] = system: Mycobacterium tuberculosis; assay: Antitubercular activity against RIF/INH-tolerant persistent Mycobacterium tuberculosis H37Rv assessed as reduction of viable bacteria at 4.9 uM incubated for 14 days followed by drug wash-out and measured after 21 days; type: functional, organism-based; conditions: time 14.0 day
Procedure, shortened: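 Static at 37 °C for 14 days, washed twice, resuspended in fresh 7H9 and recovered for 28 days. CFU plated 21 and 28 days after drug removal.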

SMILES	t1/2 [1] [h]	Stability [2]	bioavailability [3] [%]	MIC50 [4] [µM]	MIC90 [4] [µM]	Cmax [5] [ng/mL]	bioavailability [6] [%]	AUClast [7] [ng·h/mL]	remaining at 0.5 h, 5 µM [8] [%]	Vd [9] [L/kg]	Activity [10]
Cc1cccc(-c2nc(Nc3ccncc3)c3ccn(C)c3n2)n1	1.9	Stable	25	< 1	< 1	280	65	640	39	4.65	–
CC[C@@H](CO)NCCN[C@@H](CC)CO	–	–	–	–	–	–	–	–	–	–	inactive
